Assay results from different studies.
Protocols differ between the studies behind these lines.
ADRA1A: Alpha-1A adrenergic receptor (ADRA1A, Homo sapiens, UniProt P35348)
rep main protease: Replicase polyprotein 1ab, main protease (rep, Severe acute respiratory syndrome coronavirus 2, UniProt P0DTD1)
MAL12: Alpha-glucosidase MAL12 (MAL12, Saccharomyces cerevisiae S288c, UniProt P53341)

| Compound | target | effect on | action | technique | tested at | endpoint | result |
| --- | --- | --- | --- | --- | --- | --- | --- |
| CCOC(=O)Cc1c2c3c(cc(OC)c(OC)c3c3cc(OC)c(OC)cc13)CCN2C | ADRA1A | ligand displacement | – | radioligand | 10 µM | inhibition | 13% |
| c1cncc([C@@H]2CCCN2)c1 | ADRA1A | ligand displacement | – | – | 50 µM | inhibition | -8.12% |
| CC(C)CC(=O)OC[C@H]1O[C@@](C#N)(c2ccc3c(N)ncnn23)[C@H](O)[C@@H]1O | Histamine H2 receptor (HRH2, Homo sapiens, UniProt P25021) | cell-free assay | – | – | 20 µM | inhibition | 3% |
| CN1CCC[C@H]1c1cccnc1 | ADRA1A | ligand displacement | – | – | 50 µM | inhibition | -6.17% |
| COc1cc2c(cc1OC)-c1c(OC)c(OC)cc3c1[C@H](C2)N(C)CC3 | ADRA1A | ligand displacement | – | radioligand | 10 µM | inhibition | 82% |
| [2H]c1c([2H])c([C@]2([2H])CCCN2C(=O)C(C)(C)Oc2ccc3cn[nH]c3c2)c([2H])c([2H])c1C([2H])([2H])[2H] | Focal adhesion kinase 1 (PTK2, Homo sapiens, UniProt Q05397) | binding | – | competition with immobilised ligand | 1 µM | remaining binding | 75% |
| COc1cc(O)c2c(c1)O[C@H](c1ccccc1)CC2=O | rep main protease | enzyme activity | inhibitor | – | 100 µM | inhibition | 7.82% |
| O=C(O[C@@H]1Cc2c(O)cc(O)cc2O[C@@H]1c1ccc(O)c(O)c1)c1cc(O)c(O)c(O)c1 | rep main protease | enzyme activity | inhibitor | – | – | kinact/KI | 9.76 M⁻¹ s⁻¹ |
| CCc1ccc(N2C(=O)/C(=C3/C(=O)N(C)c4ccc(Cl)cc43)NC2=S)cc1 | MAL12 | enzyme activity | inhibitor | absorbance | 200 µM | inhibition | 62.1% |
| O=C(O)c1cc(O)c(O)c(O)c1 | rep main protease | enzyme activity | inhibitor | – | – | kinact | 0.00079 s⁻¹ |
| COc1ccc(-c2cc(=O)c3c(O)cc(OC)cc3o2)cc1 | rep main protease | enzyme activity | inhibitor | – | 10 µM | inhibition | 3.99% |
| COc1cc2cc3c4c(cc(OC)c(OC)c4c2cc1OC)CCN3C | ADRA1A | ligand displacement | – | radioligand | 10 µM | inhibition | 19% |
| CN1C(=O)/C(=N\Nc2ncc(-c3cc4ccccc4oc3=O)s2)c2cc(Cl)ccc21 | MAL12 | enzyme activity | inhibitor | absorbance | 25 µM | inhibition | 17.4% |
| O=c1c(O)c(-c2cc(O)c(O)c(O)c2)oc2cc(O)cc(O)c12 | rep main protease | enzyme activity | inhibitor | – | 100 µM | inhibition | 100% |
| CN1C(=S)N(c2ccccc2)C(=O)/C1=C1/C(=O)N(C)c2ccc(Cl)cc21 | MAL12 | enzyme activity | inhibitor | absorbance | 25 µM | inhibition | 11.9% |
| O=c1c(O)c(-c2ccc(O)cc2)oc2c(O)c(O)cc(O)c12 | rep main protease | enzyme activity | inhibitor | – | – | kinact | 0.000152 s⁻¹ |
